Results on 11 molecules are retold here after ChEMBL document CHEMBL3867444, “Design and synthesis of new potent PTP1B inhibitors with the skeleton of 2-substituted imino-3-substituted-5-heteroarylidene-1,3-thiazolidine-4-one: Part I” (Eur J Med Chem, 2016).

Assay [1] addresses T1, M-phase inducer phosphatase 2 (Homo sapiens, UniProt P30305).
T1 sequence (P30305 whole entry): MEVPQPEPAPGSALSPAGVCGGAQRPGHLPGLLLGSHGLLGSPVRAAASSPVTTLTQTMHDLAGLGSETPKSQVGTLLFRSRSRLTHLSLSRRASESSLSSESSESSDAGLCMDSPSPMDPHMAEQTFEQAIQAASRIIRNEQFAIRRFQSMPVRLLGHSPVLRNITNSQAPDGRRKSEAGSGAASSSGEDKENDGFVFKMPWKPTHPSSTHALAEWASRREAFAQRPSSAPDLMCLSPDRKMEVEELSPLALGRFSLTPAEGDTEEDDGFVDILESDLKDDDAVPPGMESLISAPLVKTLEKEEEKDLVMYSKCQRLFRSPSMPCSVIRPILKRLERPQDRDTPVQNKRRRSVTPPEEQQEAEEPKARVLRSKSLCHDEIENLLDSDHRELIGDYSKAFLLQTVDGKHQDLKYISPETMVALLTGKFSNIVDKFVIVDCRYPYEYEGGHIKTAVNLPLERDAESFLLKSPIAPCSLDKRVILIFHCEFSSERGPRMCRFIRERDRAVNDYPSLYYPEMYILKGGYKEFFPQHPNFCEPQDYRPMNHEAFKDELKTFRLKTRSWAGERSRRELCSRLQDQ
Nature of the assay: Inhibition of human recombinant GST-tagged CDC25B assessed as reduction in dephosphorylation of florigenic phosphatase substrate preincubated for 1 hr followed by substrate addition measured after 1 hr by fluorescence assay. In short, it runs like this:
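Purified GST-CDC25B fusion protein was preincubated with compound for 1 h, then fluorescein diphosphate (5mM) was added. Fluorescence was read within the linear range of the reaction after 1 h at room temperature. Na₃VO₄ served as positive control and DMSO as negative control.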

Assay [2] addresses T2, M-phase inducer phosphatase 2 (Homo sapiens) (UniProt P30305).
T2 sequence (whole entry): T1 sequence (P30305 whole entry)
Nature of the assay: Inhibition of human recombinant GST-tagged CDC25B assessed as reduction in dephosphorylation of florigenic phosphatase substrate at 5 ug/ml preincubated for 1 hr followed by substrate addition measured after 1 hr by fluorescence assay relative to control.

Assay [3] addresses T3, Tyrosine-protein phosphatase non-receptor type 1 (Homo sapiens) (UniProt P18031).
T3 sequence (whole entry): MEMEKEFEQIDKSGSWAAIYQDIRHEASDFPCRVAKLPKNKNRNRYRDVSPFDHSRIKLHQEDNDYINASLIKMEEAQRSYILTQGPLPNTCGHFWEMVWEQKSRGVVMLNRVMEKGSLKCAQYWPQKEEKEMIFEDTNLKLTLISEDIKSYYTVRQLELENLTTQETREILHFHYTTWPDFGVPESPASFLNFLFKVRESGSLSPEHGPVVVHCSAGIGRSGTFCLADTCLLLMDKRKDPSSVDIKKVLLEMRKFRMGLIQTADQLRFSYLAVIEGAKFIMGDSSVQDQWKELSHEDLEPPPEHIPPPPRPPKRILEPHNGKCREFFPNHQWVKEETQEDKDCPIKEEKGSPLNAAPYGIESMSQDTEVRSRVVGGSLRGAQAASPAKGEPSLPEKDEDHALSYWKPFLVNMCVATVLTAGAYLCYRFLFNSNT
Nature of the assay: Inhibition of human recombinant GST-tagged PTP1B catalytic domain expressed in Escherichia coli BL21-[…] plus (DE3) at 5 ug/ml using pNPP as substrate relative to control.

The target of assay [4] is T3, Tyrosine-protein phosphatase non-receptor type 1 (Homo sapiens). The experiment in a line: Inhibition of human recombinant GST-tagged PTP1B catalytic domain expressed in Escherichia coli BL21-[…] plus (DE3) at 20 ug/ml using pNPP as substrate relative to control.
The target in assay [5] is T4, Tyrosine-protein phosphatase non-receptor type 1 (Homo sapiens, UniProt P18031).
T4 sequence (P18031 whole entry): T3 sequence (whole entry)
The experiment in a line: Inhibition of human recombinant GST-tagged PTP1B catalytic domain expressed in Escherichia coli BL21-[…] plus (DE3) using pNPP as substrate.

The target of assay [6] is T4, Tyrosine-protein phosphatase non-receptor type 1. The experiment in a line: Inhibition of PTP1B (unknown origin).

Broadly, the IC50 is the concentration that gives 50% inhibition. By inhibition is commonly meant how much of the control response was suppressed.

Regarding SODIUM ORTHOVANAD, the half-inhibitory concentration (IC50) in assay [1] was found to be 0.91 µM.
Turning to `CCOC(=O)c1c(C)[nH]c(/C=C2\S/C(=N\c3ccccc3F)N(c3ccccc3F)C2=O)c1C`, the inhibition in assay [2] is 64.2%; in assay [3], 45%; in assay [4] it was 98.3%. Further, in assay [1], the IC50 amounted to 3.66 µM.
As to `CCOC(=O)c1c(C)[nH]c(/C=C2\S/C(=N/O)N(C(C)C)C2=O)c1C`, the inhibition is 80.2% in assay [2], 49% in assay [3] and 95.8% in assay [4]. Besides, the IC50 in assay [1] came out at 5.83 µM.
For `CC(C)N1C(=O)/C(=C/c2ccc(OCCN(C)c3ccccn3)cc2)S/C1=N\O`, in that order: 98.5%, 19.3%, 67.5% and 2.47 µM.
For `CCOC(=O)c1c(C)[nH]c(/C=C2\S/C(=N\c3ccccc3)N(c3ccccc3)C2=O)c1C`, the results for the inhibition in assay [2], in assay [3] and in assay [4] were 83.7%, 81.1% and 99.9%, respectively. For the same molecule, the IC50 is 8.66 µM in assay [5] and 1.66 µM in assay [1].
For `CCOC(=O)c1c(C)[nH]c(/C=C2\S/C(=N\c3ccc(F)cc3)N(c3ccc(F)cc3)C2=O)c1C`, in that order: 84.7%, 82.7%, 94.5%, 6.09 µM and 2.87 µM.
As to `CCOC(=O)c1c(C)[nH]c(/C=C2\S/C(=N\c3cccc(F)c3)N(c3cccc(F)c3)C2=O)c1C`, the figures for the inhibition in assay [2], in assay [3] and in assay [4] were 82.8%, 74.2% and 96.3%, respectively. The IC50 turned out to be 6.83 µM in assay [5] and 3.39 µM in assay [1].
As to `Cc1cc(I)cc2c1NC(c1cccc(N)c1)C1CC=CC21` (stereo not given), 7.5 µM corresponded to half-maximal inhibition in assay [6] (IC50).
For the molecule `CCOC(=O)c1c(C)[nH]c(/C=C2\S/C(=N\c3ccc(OC)cc3)N(c3ccc(OC)cc3)C2=O)c1C`, the inhibition in assay [2] was 76.5%; in assay [3], 47.7%; in assay [4] it was 98.7%. Also, the IC50 in assay [1] is 2.74 µM.
In the case of `CCOC(=O)c1c(C)[nH]c(/C=C2\S/C(=N\c3ccc(C)cc3)N(c3ccc(C)cc3)C2=O)c1C`, the inhibition in assay [4] is 28.4%.
The same measure, in the same setting: then `CC/N=C1\S/C(=C\c2ccc(OCCN(C)c3ccccn3)cc2)C(=O)N1CC`, with 42.1%.
